Assay results: ChEMBL document CHEMBL1212863, “Synthesis, and biological evaluation of 2-(4-aminophenyl)benzothiazole derivatives as photosensitizing agents” (2010)
Values belong to the compound of their own block, whether it stands above or below them. Activity calls are given as the source filed them. No cut-off for these calls is given here.

What was measured:
[1] = Cell cycle arrest in human BCC cells assessed as accumulation at sub G1 phase at 4 uM incubated for 4 hrs followed by 1 J/cm'2 UV irradiation measured after 24 hrs […]; type: functional
Method in brief: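 BCC cells (ATCC; RPMI1640, 10% FCS) exposed 4 h to agent, rinsed, irradiated in PBS with UVA (365 nm peak, 0.75 mW/cm²) at 1 J/cm². After 24 h, cells were fixed in 50% cold ethanol at −20 °C, treated with 100 µg/mL RNase A for 20 min at 37 °C, and stained with 50 µg/mL PI. 10,000 events were read by flow cytometry; the sub-G1 fraction was counted as apoptotic.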

BCC [2] = assay: Induction of apoptosis in human BCC cells assessed as decrease in mitochondrial potential at 2 uM incubated for 4 hrs followed by 1 J/cm'2 UV irradiation measured after 24 hrs; type: functional, cell-based
Method in brief: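 BCC dishes grown 24 h were pretreated 4 h at 0, 2 or 4 µM and given 1 J/cm² UVA, then trypsinized. Cells were stained 30 min at room temperature with DiOC₆ (100 nM/mL), washed, and read immediately by flow cytometry (FL-1, 530/30 nm). The percentage of cells with reduced Δψmt was scored from 10,000 cells. Three independent experiments were run.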

[3] = Phototoxicity against human BCC cells assessed as cell viability at 4 uM incubated for 4 hrs followed by 0.5 J/cm'2 UV irradiation measured after 24 hrs by MTT assay; type: functional; details: light or radiation study, read-out: Activity
Method in brief: (§1)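 MTT assay: BCC cells were seeded at 2500/well and attached overnight. Cells were incubated 4 h with drug in triplicate, rinsed, irradiated in PBS with 365 nm UVA (0.25, 0.5 or 1 J/cm²), then returned to medium. After 24 h, MTT was added for 2 h at 37 °C, formazan was dissolved in DMSO, and absorbance was read at 540 nm relative to untreated controls.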

BCC [4] = assay: Induction of apoptosis in human BCC cells assessed as increase in intracellular H2O2 level at 4 uM incubated for 4 hrs followed by 1 J/cm'2 UV irradiation […]; type: functional, cell-based
Method in brief: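 ROS was measured in BCC cells given 0–4 µM drug, with or without catalase (800 U/mL) pretreatment, and then irradiated with UVA. Immediately after irradiation, DCFH-DA (10 µM) was added for 30 min at 37 °C. DCF fluorescence was read by flow cytometry on FL-1.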

[5] = Induction of apoptosis in human BCC cells assessed as decrease in intracellular ATP level at 2 uM incubated for 4 hrs followed by 1 J/cm'2 UV irradiation […]; type: functional; design: scale not given: the % may be the effect or the level left
BCC [6] = assay: Inhibition of MAPK phosphorylation in human BCC cells at 4 uM incubated for 4 hrs followed by 1 J/cm'2 UV irradiation; type: cell-based
Method in brief: (§2)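 BCC cells were exposed to drug with UVA irradiation. Blots were blocked in 5% milk/PBS-T and probed for total and phospho-ERK, p38 and JNK. HRP secondaries and chemiluminescence were used; bands were quantified by densitometric scanning.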

[7] = Phototoxicity against human BCC cells assessed as cell viability at 4 uM incubated for 4 hrs followed by 1 J/cm'2 UV irradiation measured after 24 hrs by MTT assay; type: functional; details: light or radiation study, read-out: Activity; method in brief: as §1
[8] = Induction of apoptosis in human BCC cells assessed as caspase3 activation at 4 uM incubated for 4 hrs followed by 1 J/cm'2 UV irradiation measured after 24 hrs […]
BCC [9] = assay: Induction of ERK phosphorylation in human BCC cells at 4 uM incubated for 4 hrs followed by 1 J/cm'2 UV irradiation
[10] = molecular target: c-Jun N-terminal kinase, JNK (Homo sapiens) (UniProt P45983+P53779+P45984); assay: Inhibition of JNK phosphorylation in human BCC cells at 4 uM incubated for 4 hrs followed by 1 J/cm'2 UV irradiation; type: cell-based; method in brief: as §2
[11] = Induction of apoptosis in human BCC cells assessed as decrease in intracellular ATP level at 4 uM incubated for 4 hrs followed by 1 J/cm'2 UV irradiation […]; type: functional; design: scale not given: the % may be the effect or the level left
[12] = Phototoxicity against human BCC cells assessed as cell viability at 4 uM incubated for 4 hrs followed by 0.25 J/cm'2 UV irradiation measured after 24 hrs by MTT assay; type: functional; details: light or radiation study, read-out: Activity; method in brief: as §1
[13] = Induction of apoptosis in human BCC cells assessed as caspase3 activation at 4 uM incubated for 4 hrs followed by 1 J/cm'2 UV irradiation measured after 24 hrs […]; type: functional; details: in the assay text read “2 uM” for “4 uM”
Method in brief: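 Caspase-3 was measured in BCC cells 24 h after 4 h drug exposure and 1 J/cm² UVA (365 nm) given in PBS. Pellets were lysed in cold buffer (25 µL per 10⁶ cells), spun at 12,000 rpm for 10 min at 4 °C, and the supernatant assayed colorimetrically by pNA release at 405 nm. Results are mean SD.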

Compound: CCc1ccc2nc(-c3ccc(N)cc3)sc2c1
- Activity [1]: 29.2%

Compound: COc1cccc2nc(-c3ccc(N)cc3)sc12
- Activity [1]: 24.4%

Compound: COc1ccc2nc(-c3ccc(N)c(C)c3)sc2c1
- Activity [1]: 14.8%

Compound: Cc1ccc2nc(-c3ccc(N)cc3)sc2c1
- Activity [1]: 13.4%

Compound: Cc1cc(-c2nc3ccccc3s2)ccc1N
- Activity [1]: 13.6%

Compound: CCc1ccc2nc(-c3ccc(N)c(C)c3)sc2c1
- Activity [1]: 13.8%

Compound: COc1ccc2nc(-c3ccc(N)cc3)sc2c1
- Activity [1]: 6.5%

Compound: Nc1ccc(-c2nc3ccccc3s2)cc1
- Activity [1]: 6.5%

- Activity [10]: inactive
Compound: Nc1ccc(-c2nc3ccc(C(F)(F)F)cc3s2)cc1
- Activity (BCC [2]): Active
- viability at 4 µM [3]: 65%
- Activity (BCC [4]): Active
- Activity [5]: 30%
- Activity (BCC [6]): inactive
- viability at 4 µM [7]: 45%
- Activity [8]: 27.5%
- Activity (BCC [9]): Active
- Activity [1]: 35.4%
- Activity [11]: 45%
- viability at 4 µM [12]: 71%
- Activity [13]: 19.5%

Compound: Cc1cc(-c2nc3ccc(C(F)(F)F)cc3s2)ccc1N
- Activity [1]: 6.4%
